Assay results: ChEMBL document CHEMBL2040707, “Fluorinated amino-derivatives of the sesquiterpene lactone, parthenolide, as (19)f NMR probes in deuterium-free environments” (2011)

Test system: HL-60
Assay: Antiproliferative activity against human HL60 cells after 72 hrs by MTT assay
Assay type: functional
Conditions: HL-60, 72 h
Summary of the method: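 HL-60 cells from ATCC grown in phenol red-free RPMI-1640 with 10% FBS at 37 °C, 5% CO2. Seeded 5,000 cells/well, treated at ten concentrations in quadruplicate (final 0.5% DMSO; vehicle control 0.5% DMSO). After 72 h, MTT (2.5 mg/mL solution) added for 4 h, formazan dissolved in acidic isopropanol/Triton for 16 h, A570 read. GI50 set relative to a Day 0 density plate; 95% CI given.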

| SMILES | GI50 [µM] | LC50 (concentration killing 50% of cells) [µM] | TGI [µM] |
| --- | --- | --- | --- |
| C/C1=C/CC[C@@]2(C)O[C@@H]2[C@H]2OC(=O)[C@@H](CN3CCCC3)[C@@H]2CC1 | 0.75 | 2.54 | 1.74 |
| C/C1=C/CC[C@@]2(C)O[C@@H]2[C@H]2OC(=O)[C@@H](CN3CCC(F)(F)C3)[C@@H]2CC1 | 8.32 | 23.8 | 18.3 |
| C/C1=C/CC[C@@]2(C)O[C@@H]2[C@H]2OC(=O)[C@@H](CN3CCCC(C(F)(F)F)C3)[C@@H]2CC1 (stereo partly specified) | 1.69 | 21.3 | 7.29 |
| C/C1=C\CC[C@@]2(C)O[C@@H]2[C@H]2OC(=O)[C@@H](CN3CCC(F)(F)CC3)[C@@H]2CC1 | 0.69 | 17.7 | 5.58 |
| C/C1=C/CC[C@@]2(C)O[C@@H]2[C@H]2OC(=O)[C@@H](CN3CC[C@@H](F)C3)[C@@H]2CC1 | 0.58 | 1.66 | 1.18 |
| C/C1=C/CC[C@@]2(C)O[C@@H]2[C@H]2OC(=O)[C@@H](CN3CCC(F)CC3)[C@@H]2CC1 | 1.77 | 8.07 | 5.7 |
| C/C1=C/CC[C@@]2(C)O[C@@H]2[C@H]2OC(=O)[C@@H](CN3CCCC(F)(F)C3)[C@@H]2CC1 | 16.9 | – | – |
| C/C1=C/CC[C@@]2(C)O[C@@H]2[C@H]2OC(=O)[C@@H](CN3CCCCC3)[C@@H]2CC1 | 0.84 | 10.1 | 3.99 |
| C/C1=C/CC[C@@]2(C)O[C@@H]2[C@H]2OC(=O)[C@@H](CN3CC[C@H](F)C3)[C@@H]2CC1 | 24.7 | – | 46.2 |
| C=C1C(=O)O[C@@H]2C3O[C@]3(C)CC/C=C(\C)CC[C@@H]12 (stereo partly specified) | 0.52 | – | 1.36 |
| C/C1=C/CC[C@@]2(C)O[C@@H]2[C@H]2OC(=O)[C@@H](CN3CCCC(F)C3)[C@@H]2CC1 (stereo partly specified) | 1.13 | – | 12.2 |
| C/C1=C/CC[C@@]2(C)O[C@@H]2[C@H]2OC(=O)[C@@H](CN3CCC(C(F)(F)F)CC3)[C@@H]2CC1 | 1 | 3.11 | 2.14 |
